Compound activity from PubChem BioAssay.
DAGLB inhibitor: diacylglycerol lipase beta (human) inhibition; AID 504411; Q8NCG7; 340,000 tested, 0.059% active; inhibition, % at 5.17 µM; HEK293T DAGLB membrane lysate, EnzChek fluorogenic substrate; in the data active = inhibition above about 34%
Arrestin-AP2 inh: inhibitors of human beta-arrestin and AP2 interaction; FITC-arrestin peptide / GST-AP2 beads, flow cytometry; AP2 beta2 appendage carries R879A mutation; inhibition, % at 10 µM; 340,000 tested, 0.31% active; AID 504490;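 active = inhibition above a set limit, near 3 SD of compounds lacking own fluorescence, cut at about 54% in these data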
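System: GST-AP2 R879A bound to glutathione beads, E. coli-expressed. Also added: 50 nM FITC-arrestin peptide. Schedule: compound with beads 12 min RT, then probe 1 h RT. Signal: bead flow cytometry, FITC channel. Read-out basis: percent response.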
OPRM1-OPRD1 ag: OPRM1-OPRD1 heterodimerization agonism | AID 504326 | 340,000 tested, 0.3% active | activation, % at 9.3 µM | cells, luminescence | P35372+P41143; in the data active = activation above about 18%
HTR5A ag: activates human HTR5A in OPRM1-OPRD1 agonist counter-screen. HTR5A agonist assay, luminescence, cell-based. P47898. activation, % at 9.3 µM. 340,000 tested, 0.61% active. AID 504692; in the data active = activation mostly above about 9.5%, no sharp cut-off; inactive = mostly below about 7.6%
Target sequence (P47898 whole entry, looked up): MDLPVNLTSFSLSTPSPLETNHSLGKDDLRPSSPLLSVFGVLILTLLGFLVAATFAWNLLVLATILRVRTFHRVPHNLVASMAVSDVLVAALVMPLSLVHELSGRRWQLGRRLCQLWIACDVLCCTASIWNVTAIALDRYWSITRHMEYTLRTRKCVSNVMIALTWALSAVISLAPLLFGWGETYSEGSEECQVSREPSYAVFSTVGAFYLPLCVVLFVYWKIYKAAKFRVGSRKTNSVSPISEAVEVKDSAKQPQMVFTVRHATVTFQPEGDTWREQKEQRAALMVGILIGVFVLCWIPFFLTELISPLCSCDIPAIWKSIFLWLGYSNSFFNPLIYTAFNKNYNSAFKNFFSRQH
HTR5A inv ctr: HTR5A inverse agonism, opioid heterodimer counter-screen; HTR5A cell line, luminescence; inhibition, % at 9.3 µM; 340,000 tested, 0.083% active; AID 504634; in the data active = inhibition mostly above about 23%, no sharp cut-off; inactive = mostly below about 18%
MOR-DOR inv ag: inverse agonists of human mu-delta opioid receptor heterodimerization. cell-based MOR-DOR heterodimer luminescence, inverse agonism. inhibition, % at 9.3 µM. 340,000 tested, 0.21% active. AID 504357; in the data active = inhibition above about 22%, passing the limit was not always enough
Arr AP2 CP1: human beta-arrestin and AP2 interaction inhibition, cherry pick; shares compounds with Arrestin-AP2 inh; GST-AP2 beads, FITC arrestin peptide binding, flow cytometry; GST-fused beta2-adaptin appendage, R879A mutant; inhibition, % at 10 µM; 1,300 tested, 2% active; AID 504908;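 active = inhibition above a set limit, roughly 3 SD of non-fluorescent compound noise, cut at about 38% in these data; inactive = inhibition at or below that limit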;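 note: loss of bead fluorescence from 50 nM FITC arrestin peptide bound to appendage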
GST GSH counter: disrupts GST binding to glutathione beads, arrestin-AP2 artifact | shares compounds with Arrestin-AP2 inh | GST-fluorescein binding to GSH beads, fluorescence, counter-screen | inhibition, % at 10 µM | 1,300 tested, 2% active;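 active = inhibition above 50%, about 3 SD of the inhibition seen with non-fluorescent compounds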;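 note: fluorescein maleimide labelled GST captured on 4 micron glutathione beads; higher means more loss of bead fluorescence from quenching or blocked binding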
Numbers stand for hits; i = inactive; nt = no result given. Rows were chosen to be rich in hits. Some 1.4% of all compounds tested hit in one or more screens of this group.

SMILES	DAGLB inhibitor	Arrestin-AP2 inh	OPRM1-OPRD1 ag	HTR5A ag	HTR5A inv ctr	MOR-DOR inv ag	Arr AP2 CP1	GST GSH counter
CC(=O)c1cccc(N(C(=O)c2ccco2)C(C(=O)NC2CCCC2)c2cccs2)c1 (stereo unspecified)	i	i	i	i	i	i	nt	nt
COc1cccc(NC(=O)c2cc(-c3ccc(C)o3)nc3ccccc23)c1	i	54	i	i	i	i	i	i
Cc1cc(C)nc(NC(=NCCc2c[nH]c3ccccc23)NC(=O)c2ccco2)n1	i	83	i	i	i	i	i	i
Cc1cccc(NC(=O)c2cccc(S(=O)(=O)N(C)C3CCCCC3)c2)n1	i	nt	nt	nt	nt	nt	nt	nt
Cc1ccc(C)c(NC(=O)CN(C)C(C)C(=O)N2CC(C)CC(C)C2)c1 (stereo unspecified)	i	i	i	i	i	i	nt	nt
O=c1c2c3c(sc2nc2n1CCCCC2)CCC3	i	104	i	i	i	i	i	i
O=C(Nc1nccs1)c1c(O)c2c([nH]c1=O)CCCC2	i	i	i	i	i	i	nt	nt
Cc1ccc(NC(=O)N2CCCCCC2)cc1C	i	63	i	i	i	i	i	i
CCOc1ccc(C(C(=O)NC2CCCCC2)N(C(=O)c2ccco2)c2ccc(-n3cnnn3)c(C)c2)cc1 (stereo unspecified)	i	100	i	i	i	i	i	i
CC(C)CC1Nc2ncnc(N3CCN(c4ccccc4)CC3)c2N(Cc2ccccc2)C1=O (stereo unspecified)	i	i	i	i	i	i	nt	nt
O=S(=O)(NCCS(=O)(=O)N1CCN(c2ccc(F)cc2)CC1)c1ccc(F)cc1	i	nt	nt	nt	nt	nt	nt	nt
COc1ccc(Cl)cc1S(=O)(=O)N1CCCC1=O	i	i	i	i	i	i	nt	nt
CC(OC(=O)CCNS(=O)(=O)c1ccc(Cl)cc1)C(=O)N(C)Cc1ccccc1 (stereo unspecified)	i	nt	nt	nt	nt	nt	nt	nt
COc1cccc(NC(=O)N(C)C[C@@H]2OCc3cnnn3CCCC(=O)N([C@H](C)CO)C[C@@H]2C)c1	i	nt	nt	nt	nt	nt	nt	nt
Cc1cc2cc(NC(=O)c3ccco3)ccc2[nH]1	i	100	i	i	i	i	i	i
CC(=O)N1N=C(c2ccc(Br)cc2)CC1c1cn(C)c2ccccc12 (stereo unspecified)	i	55	i	i	i	i	i	nt
CC(=O)Nc1ccc(C(=O)OCC(=O)c2ccc(C)c([N+](=O)[O-])c2)cc1	i	i	i	i	i	i	nt	nt
CCC[C@H]1CN(Cc2ccccc2)C(=O)[C@@H]1CC(=O)NC	i	nt	nt	nt	nt	nt	nt	nt
CCCNC(=O)C1CCC(CNS(=O)(=O)c2ccc3c(c2)CC(C)N3C(C)=O)CC1 (stereo unspecified)	i	i	i	i	i	i	nt	nt
COc1ccc2nc(Cl)c(/C=N/Nc3ccccn3)cc2c1	i	59	i	i	i	i	i	i
CCc1ccc(N2CC(C(=O)OCc3csc(CC(=O)Nc4ccccc4C)n3)CC2=O)cc1 (stereo unspecified)	i	62	i	i	i	i	i	i
O=C(Nc1ccc(Nc2ccccc2)cc1)c1c(Cl)cccc1Cl	i	i	i	i	i	i	nt	nt
C[C@@H]1CN([C@H](C)CO)C(=O)c2cc(C#Cc3ccccc3F)cnc2O[C@@H]1CN(C)S(=O)(=O)c1ccccc1F	i	nt	nt	nt	nt	nt	nt	nt
COCCn1c(N)c(C(=O)NCC2CCCO2)c2nc3ccccc3nc21 (stereo unspecified)	i	i	i	i	i	i	nt	nt
COc1cccc2ccc(CC(O)(c3ccccc3)c3ccccc3)nc12	i	nt	nt	nt	nt	nt	nt	nt
CCOC(=O)CSC1=N/C(=C\c2cccnc2)C(=O)N1c1ccc(OC)cc1	i	105	i	i	i	i	i	i
COc1ccc(Nc2nc3cc(C)ccc3cc2C#N)c(OC)c1	i	91	i	i	i	i	i	75
CCCSc1ccc([C@@H]2[C@@H]3C(=O)N(C)C(=O)[C@@H]3[C@]3(C(=O)OC)CCCN23)cc1OC	i	60	i	i	i	i	i	i
CC(=O)c1cc2c(cc1NC(=O)CSc1ncccn1)OCO2	i	nt	nt	nt	nt	nt	nt	nt
